Assay results published in ChEMBL document CHEMBL4177752, “Discovery of Novel Schizocommunin Derivatives as Telomeric G-Quadruplex Ligands That Trigger Telomere Dysfunction and the Deoxyribonucleic Acid (DNA) Damage Response” (J Med Chem, 2018).
The source made the active and inactive calls. The calls are words filed in the database; no cut-off is given here.

Columns and labels:
Quadruplex DNA [1] = assay: Stabilization of F21T telomeric G-quadruplex DNA (unknown origin) assessed as change in melting temperature at 1 uM by FRET assay; type: nucleic-acid assay
Procedure, shortened: (§1)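 FRET melting: 0.2 µM F21T or F10T (FAM/TAMRA-labelled), with or without 1.0 µM ligand, in 10 mM Tris-HCl pH 7.4 with 60 mM KCl. Excitation 470 nm, emission 530 nm, read every 1 °C from 37–99 °C at 1 °C/min with a 30 s hold. ΔTm = Tm(DNA+ligand) − Tm(DNA).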

[2] = Stabilization of F10T hairpin duplex DNA (unknown origin) assessed as change in melting temperature at 1 uM by FRET assay; procedure, shortened: as §1
Quadruplex DNA [3] = assay: Binding affinity to HTG21 telomeric G-quadruplex DNA (unknown origin) by SPR method; type: nucleic-acid assay
Procedure, shortened: (§2)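 SPR: biotinylated HTG21 or hairpin DNA (200 nM) was folded in 50 mM Tris-HCl pH 7.4 with 100 mM KCl and captured to about 1,000 RU on an NLC chip against a blank reference cell. Ligand at 0.625–40 µM was injected at 25 µL/min (400 s association, 300 s dissociation) at 25 °C. The chip was regenerated with 1 M KCl and blank sensorgrams were subtracted.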

[4] = Binding affinity to hairpin duplex DNA (unknown origin) at 40 uM by SPR method; procedure, shortened: as §2
HeLa = assay: Antiproliferative activity against human HeLa cells after 48 hrs by MTT assay; type: functional, cell-based
Procedure, shortened: (§3)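 Cells seeded at 5.0×10^3 per well and exposed to a range of compound concentrations for 48 h. MTT (2.5 mg/mL solution) was then added for 4 h, formazan was dissolved in DMSO, and OD was read at 570 nm. HL-60 was grown in RPMI-1640 with 10% FBS, the other lines in DMEM with 10% FBS, at 37 °C and 5% CO2. Triplicates; IC50 taken from mean OD versus concentration curves.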

SiHa = assay: Antiproliferative activity against human SiHa cells after 48 hrs by MTT assay; type: functional, cell-based; procedure, shortened: as §3
HL-60 = assay: Antiproliferative activity against human HL60 cells after 48 hrs by MTT assay; type: functional, cell-based; details: HL-60, 48 h; procedure, shortened: as §3
A549 = assay: Antiproliferative activity against human A549 cells after 48 hrs by MTT assay; type: functional, cell-based; details: A549, 48 h; procedure, shortened: as §3
U2OS = assay: Antiproliferative activity against human U2OS cells after 48 hrs by MTT assay; type: functional, cell-based; procedure, shortened: as §3

| Structure (SMILES) | ΔTm (Quadruplex DNA [1]) | ΔTm [2] | Kd (Quadruplex DNA [3]) | Activity [4] | IC50 (HeLa) | IC50 (HL-60) | IC50 (A549) | IC50 (U2OS) | IC50 (SiHa) |
| --- | --- | --- | --- | --- | --- | --- | --- | --- | --- |
| CN(C)CCCN(C)c1cc2c(cc1F)/C(=C/c1nc3cc(N4CCN(C)CC4)c(F)cc3c(=O)[nH]1)C(=O)N2 | 15.6 °C | 0.2 °C | > 40 µM | inactive | 12.8 µM | 3.2 µM | 10.4 µM | 9.4 µM | 3.5 µM |
| CN(C)CCCNc1cc2nc(/C=C3\C(=O)Nc4cc(N5CCOCC5)c(F)cc43)[nH]c(=O)c2cc1F | 11.9 °C | 0.1 °C | > 40 µM | inactive | 30.1 µM | 3.4 µM | > 50 µM | > 50 µM | > 50 µM |
| CCN(CC)CCCN1C(=O)/C(=C\c2nc3cc(N4CCN(C)CC4)c(F)cc3c(=O)[nH]2)c2ccccc21 | 5.8 °C | 0.3 °C | > 40 µM | inactive | > 50 µM | 13.2 µM | > 50 µM | > 50 µM | > 50 µM |
| O=C1Nc2cc(N3CCOCC3)c(F)cc2/C1=C/c1nc2cc(NCCCN3CCOCC3)c(F)cc2c(=O)[nH]1 | 5.2 °C | 0.2 °C | > 40 µM | inactive | > 50 µM | > 50 µM | > 50 µM | > 50 µM | > 50 µM |
| CN1CCN(c2cc3c(cc2F)/C(=C/c2nc4cc(N5CCN(C)CC5)c(F)cc4c(=O)[nH]2)C(=O)N3)CC1 | 12.2 °C | 0.1 °C | > 40 µM | inactive | > 50 µM | 12.3 µM | > 50 µM | > 50 µM | > 50 µM |
| CN(C)CCNc1cc2nc(/C=C3\C(=O)Nc4cc(N5CCN(C)CC5)ccc43)[nH]c(=O)c2cc1F | 18 °C | 0.2 °C | > 40 µM | inactive | 15.7 µM | 7.8 µM | 2.2 µM | 6.3 µM | 3.4 µM |
| O=C1Nc2ccccc2/C1=C/c1nc2cc(NCCCN3CCOCC3)c(F)cc2c(=O)[nH]1 | 8.6 °C | 0.1 °C | > 40 µM | inactive | > 50 µM | > 50 µM | > 50 µM | > 50 µM | > 50 µM |
| CCN(CC)CCCNc1cc2nc(/C=C3\C(=O)Nc4cc(N5CCOCC5)c(F)cc43)[nH]c(=O)c2cc1F | 9 °C | 0.1 °C | > 40 µM | inactive | 34.3 µM | 4.2 µM | > 50 µM | 32.4 µM | 43.6 µM |
| CN1CCN(c2ccc3c(c2)NC(=O)/C3=C\c2nc3cc(NCCN4CCCCC4)c(F)cc3c(=O)[nH]2)CC1 | 18.7 °C | 0.2 °C | > 40 µM | inactive | 20.5 µM | 2.8 µM | 1.8 µM | 3.6 µM | 5.4 µM |
| O=C1Nc2cc(N3CCOCC3)c(F)cc2/C1=C/c1nc2cc(NCCCN3CCCC3)c(F)cc2c(=O)[nH]1 | 8.4 °C | 0.3 °C | > 40 µM | inactive | > 50 µM | 3.8 µM | > 50 µM | > 50 µM | 42.5 µM |
| CN(C)CCCNc1ccc2c(=O)[nH]c(/C=C3\C(=O)Nc4cc(N5CCN(C)CC5)ccc43)nc2c1 | 16.5 °C | 0.1 °C | > 40 µM | inactive | 49 µM | 4.3 µM | 19 µM | 14.1 µM | 11.5 µM |

Now from value to molecule, other results behind:

| ΔTm (Quadruplex DNA [1]) | ΔTm [2] | Kd (Quadruplex DNA [3]) | Activity [4] | IC50 (HeLa) | IC50 (HL-60) | IC50 (A549) | IC50 (U2OS) | Structure (SMILES) | IC50 (SiHa) |
| --- | --- | --- | --- | --- | --- | --- | --- | --- | --- |
| 23.6 °C | 0.3 °C | 7.9 µM | inactive | 9 µM | 2.9 µM | 25.3 µM | 16.4 µM | CN1CCN(c2cc3c(cc2F)/C(=C/c2nc4cc(NCCCN5CCCC5)c(F)cc4c(=O)[nH]2)C(=O)N3)CC1 | 9.4 µM |
| 11.8 °C | 0.2 °C | > 40 µM | inactive | 13.4 µM | 3.2 µM | 14.8 µM | 18.7 µM | CN(C)CCCNc1cc2nc(/C=C3\C(=O)Nc4ccccc43)[nH]c(=O)c2cc1F | 17.1 µM |
| 9.2 °C | 0.1 °C | > 40 µM | inactive | 27.1 µM | 8.2 µM | 18.2 µM | 28.4 µM | CN(C)CCCNc1cc2nc(/C=C3/C(=O)Nc4ccccc43)n(CCCN(C)C)c(=O)c2cc1F | 30.5 µM |
| 20.1 °C | 0.3 °C | 14 µM | inactive | 22.6 µM | 5.6 µM | 12.4 µM | 9.2 µM | CN(C)CCCN(C)c1cc2c(cc1F)/C(=C/c1nc3cc(NCCN(C)C)c(F)cc3c(=O)[nH]1)C(=O)N2 | 7.6 µM |
| 10 °C | 0.1 °C | > 40 µM | inactive | > 50 µM | 7.5 µM | 8.6 µM | 12.6 µM | CCN(CC)CCCNc1cc2nc(/C=C3\C(=O)Nc4ccccc43)[nH]c(=O)c2cc1F | 23.4 µM |
| 23.1 °C | 0.3 °C | 22 µM | inactive | 9 µM | 1.7 µM | 6.1 µM | 8.2 µM | CCN(CC)CCNc1cc2nc(/C=C3\C(=O)Nc4cc(N5CCN(C)CC5)c(F)cc43)[nH]c(=O)c2cc1F | 12.4 µM |
| 11.5 °C | 0.5 °C | 21 µM | inactive | > 50 µM | > 50 µM | > 50 µM | > 50 µM | CN1CCN(c2cc3c(cc2F)/C(=C/c2nc4cc(NCCCn5ccnc5)c(F)cc4c(=O)[nH]2)C(=O)N3)CC1 | > 50 µM |
| 22.7 °C | 0.1 °C | 21 µM | inactive | 10.5 µM | 2.7 µM | 5.6 µM | 7.1 µM | CN1CCN(c2cc3c(cc2F)/C(=C/c2nc4cc(NCCN5CCCC5)c(F)cc4c(=O)[nH]2)C(=O)N3)CC1 | 9.3 µM |
| 19.8 °C | 0.1 °C | 9.6 µM | inactive | 8.8 µM | 3.3 µM | 9.7 µM | 12.7 µM | CN1CCN(CCCNc2cc3nc(/C=C4\C(=O)Nc5cc(N6CCN(C)CC6)c(F)cc54)[nH]c(=O)c3cc2F)CC1 | 2.8 µM |
| 25.3 °C | 0.1 °C | 4.9 µM | inactive | 9.6 µM | 5.7 µM | 6.1 µM | 10.2 µM | CCN(CC)CCCNc1cc2nc(/C=C3\C(=O)Nc4cc(N5CCN(C)CC5)c(F)cc43)[nH]c(=O)c2cc1F | 7.9 µM |
| 12.6 °C | 0.2 °C | 23 µM | inactive | 48.6 µM | 16.1 µM | > 50 µM | > 50 µM | CN(C)CCCN(CCCN(C)C)c1cc2nc(/C=C3\C(=O)Nc4ccccc43)[nH]c(=O)c2cc1F | 10.1 µM |
